Measured values reported in ChEMBL document CHEMBL1132437, “Synthesis and antimicrobial activity of 4H-4-oxoquinolizine derivatives: consequences of structural modification at the C-8 position” (1999).
Converted amounts (≈) assume the structure as drawn.

Experiments:
Pseudomonas aeruginosa [1] = experiment: (§1) In vivo efficacy against Pseudomonas aeruginosa 5007 in mouse protection test after administration by oral gavage; type: functional
Method in brief: (§2)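 Mouse protection model: mice infected intravenously with 100-fold LD50 of the organism. Compound given by subcutaneous injection or oral gavage at 1 and 5 h after infection, over a dose range. Deaths tracked for 7 days post-inoculation. ED50 is the dose giving 50% survival of treated mice over the trial.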

Mus musculus [2] = experiment: In vivo efficacy against Streptococcus pneumoniae ATCC 6303 in mouse protection test after administration by oral gavage; type: functional; method in brief: as §2
Pseudomonas aeruginosa [3] = experiment: (§3) In vivo efficacy against Pseudomonas aeruginosa 5007 in mouse protection test after subcutaneous administration; type: functional; details: Pseudomonas aeruginosa, sc; read-out: ED50; method in brief: as §2
Staphylococcus aureus [4] = experiment: In vitro antibacterial activity against gram-positive Staphylococcus aureus NCTC 10649M; type: functional; details: Staphylococcus aureus, NCTC 10649; read-out: MIC
Method in brief: (§4)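 Agar dilution MIC determination following the National Committee for Clinical Laboratory Standards recommendations.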

Escherichia coli [5] = experiment: In vivo efficacy against Escherichia coli JUHL in mouse protection test after subcutaneous administration; type: functional; method in brief: as §2
Staphylococcus aureus [6] = experiment: In vivo efficacy against Staphylococcus aureus NCTC 10649M in mouse; type: functional; details: Staphylococcus aureus; read-out: ED50; method in brief: as §2
Pseudomonas aeruginosa [7] = experiment: Not Plasmodium species; type: functional
Mus musculus [8] = experiment: In vivo efficacy against Staphylococcus aureus NCTC 10649M in mouse protection test after administration by oral gavage; type: functional
Escherichia coli [9] = experiment: In vivo efficacy against Escherichia coli JUHL in mouse protection test after p.o. administration.; type: functional; method in brief: as §2
Burkholderia cepacia = experiment: In vitro antibacterial activity against gram negative Pseudomonas cepacia 2961; type: functional; details: Burkholderia cepacia; read-out: MIC; method in brief: as §4
Staphylococcus aureus [10] = experiment: In vitro antibacterial activity against gram-positive Staphylococcus aureus 1775; type: functional; method in brief: as §4
Enterococcus faecium = experiment: In vitro antibacterial activity against gram-positive Enterococcus faecium ATCC 8043; type: functional; details: Enterococcus faecium, ATCC 8043; read-out: MIC; method in brief: as §4
Mus musculus [11] = experiment: In vivo efficacy against Streptococcus pneumoniae ATCC 6303 in mouse protection test after subcutaneous administration; type: functional; details: sc; method in brief: as §2
Streptococcus pyogenes [12] = experiment: In vitro antibacterial activity against Streptococcus pyogenes 930 an erythromycin-resistant; type: functional
Method in brief: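 MIC by agar dilution following National Committee for Clinical Laboratory Standards recommendations. P. cepacia 2961 is a ciprofloxacin-resistant strain; S. pyogenes 930 is erythromycin-resistant.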

Escherichia coli [13] = experiment: In vitro antibacterial activity against gram negative Escherichia coli KNK 437; type: functional; details: Escherichia coli; read-out: MIC; method in brief: as §4
Pseudomonas aeruginosa [14] = experiment: In vitro antibacterial activity against Gram-negative Pseudomonas aeruginosa 5007; type: functional; details: Pseudomonas aeruginosa; read-out: MIC; method in brief: as §4
Pseudomonas aeruginosa [15] = experiment: In vitro antibacterial activity against gram negative P. aeruginosa DPHP 5263; type: functional; details: Pseudomonas aeruginosa, DPHP 5263; read-out: MIC; method in brief: as §4
Streptococcus pyogenes [16] = experiment: In vitro antibacterial activity against gram positive Streptococcus pyogenes 930; type: functional; details: Streptococcus pyogenes; read-out: MIC; method in brief: as §4
Mus musculus [17] = experiment: In vivo efficacy against Escherichia coli JUHL in mouse protection test after by oral gavage; type: functional; method in brief: as §2
Staphylococcus aureus [18] = experiment: In vivo efficacy against Staphylococcus aureus NCTC 10649M in mouse protection test after p.o. administration.; type: functional; method in brief: as §2
Streptococcus pneumoniae = experiment: In vivo efficacy against Streptococcus pneumoniae ATCC 6303 in mouse protection test after s.c. administration.; type: functional; method in brief: as §2
Escherichia coli [19] = experiment: In vitro antibacterial activity against Escherichia coli KNK 437 a ciprofloxacin less sensitive strain; type: functional; method in brief: as §4
Mus musculus [20] = experiment: In vivo efficacy against Escherichia coli JUHL in mouse protection test after administration by oral gavage.; type: functional; method in brief: as §2
Mus musculus [21] = experiment: as §3; type: functional; details: sc; method in brief: as §2
Mus musculus [22] = experiment: In vivo efficacy against Escherichia coli JUHL in mouse protection test after administration by oral gavage; type: functional; method in brief: as §2
Mus musculus [23] = experiment: In vivo antibacterial activity (dose protecting 50% mice)against Gram-positive S aureus NCTC 10649M after subcutaneous administration.; type: functional; details: sc; method in brief: as §2
Mus musculus [24] = experiment: IIn vivo efficacy against Streptococcus pneumoniae ATCC 6303 in mouse protection test after oral administration by oral gavage
Mus musculus [25] = experiment: as §1; type: functional; method in brief: as §2
Mus musculus [26] = experiment: In vivo efficacy against Streptococcus pneumoniae ATCC 6303 in mouse protection test after administration by oral gavage.; type: functional; method in brief: as §2
Mus musculus [27] = experiment: n vivo efficacy against Streptococcus pneumoniae ATCC 6303 in mouse protection test after administration by oral gavage; type: functional; method in brief: as §2
[28] = Pseudomonas aeruginosa, po, read-out: ED50
[29] = Escherichia coli, sc, read-out: ED50
[30] = Escherichia coli, po, read-out: ED50
[31] = Staphylococcus aureus, read-out: MIC
[32] = Staphylococcus aureus, po, read-out: ED50
[33] = Streptococcus pneumoniae, sc, read-out: ED50

| Structure (SMILES) | ED50 (Pseudomonas aeruginosa [1]; [28]) [mg/kg] | ED50 (Mus musculus [2]) [mg/kg] | ED50 (Pseudomonas aeruginosa [3]) [mg/kg] | MIC (Staphylococcus aureus [4]) [µg/mL] | ED50 (Escherichia coli [5]; [29]) [mg/kg] | ED50 (Staphylococcus aureus [6]) [mg/kg] | MIC (Burkholderia cepacia) [µg/mL] | MIC (Staphylococcus aureus [10]; [31]) [µg/mL] | MIC (Enterococcus faecium) [µg/mL] | MIC (Escherichia coli [13]) [µg/mL] | MIC (Pseudomonas aeruginosa [14]) [µg/mL] | MIC (Pseudomonas aeruginosa [15]) [µg/mL] | MIC (Streptococcus pyogenes [16]) [µg/mL] | ED50 (Staphylococcus aureus [18]; [32]) [mg/kg] | ED50 (Streptococcus pneumoniae; [33]) [mg/kg] | also measured |
| --- | --- | --- | --- | --- | --- | --- | --- | --- | --- | --- | --- | --- | --- | --- | --- | --- |
| O=C(O)c1cn(C2CC2)c2cc(N3CCNCC3)c(F)cc2c1=O [CIPROFLOXACIN] | 20 | > 100 | 2.4 | 0.39 (≈ 1.18 µM) | 0.2 | 3.6 | 6.2 (≈ 18.7 µM) | > 100 | 0.39 (≈ 1.18 µM) | – | – | – | – | – | – | MIC (Pseudomonas aeruginosa [7]): 0.1 µg/mL (≈ 0.302 µM); ED50 (Mus musculus [8]): 25 mg/kg; ED50 (Escherichia coli [9]; [30]): 1.3 mg/kg; ED50 (Mus musculus [11]): 37.4 mg/kg |
| Cc1c(N2C[C@@H](C)[C@H](N)C2)c(F)cn2c(=O)c(C(=O)O)cc(C3CC3)c12 | – | – | – | 0.02 (≈ 0.0556 µM) | – | – | 0.78 (≈ 2.17 µM) | 0.78 (≈ 2.17 µM) | 0.05 (≈ 0.139 µM) | 0.05 (≈ 0.139 µM) | 0.2 (≈ 0.556 µM) | 1.56 (≈ 4.34 µM) | – | – | – | MIC (Streptococcus pyogenes [12]): 0.05 µg/mL (≈ 0.139 µM) |
| COCCN[C@H]1CCN(c2c(F)cn3c(=O)c(C(=O)O)cc(C4CC4)c3c2C)C1 | – | – | – | 0.05 (≈ 0.124 µM) | 2.5 | 6.1 | 0.78 (≈ 1.93 µM) | 1.56 (≈ 3.87 µM) | 0.39 (≈ 0.967 µM) | 0.39 (≈ 0.967 µM) | 1.56 (≈ 3.87 µM) | 12.5 (≈ 31 µM) | 0.39 (≈ 0.967 µM) | 18.1 | – | ED50 (Mus musculus [17]): > 10 mg/kg |
| Cc1c(N2C[C@H]3CNC[C@H]3C2)c(F)cn2c(=O)c(C(=O)O)cc(C3CC3)c12 | 58.7 | 25.2 | 6.4 | 0.05 (≈ 0.135 µM) | 0.7 | 1.2 | 3.1 (≈ 8.35 µM) | 6.2 (≈ 16.7 µM) | 0.1 (≈ 0.269 µM) | – | 0.2 (≈ 0.538 µM) | 6.2 (≈ 16.7 µM) | 0.1 (≈ 0.269 µM) | 12.5 | 1.3 | MIC (Escherichia coli [19]): 0.2 µg/mL (≈ 0.538 µM); ED50 (Mus musculus [20]): 5 mg/kg |
| Cc1c(N2CCC[C@H](NC3CC3)C2)c(F)cn2c(=O)c(C(=O)O)cc(C3CC3)c12 | – | – | – | 0.01 (≈ 0.025 µM) | > 5 | 0.8 | 0.78 (≈ 1.95 µM) | 0.39 (≈ 0.976 µM) | 0.1 (≈ 0.25 µM) | 0.05 (≈ 0.125 µM) | 0.2 (≈ 0.501 µM) | 3.1 (≈ 7.76 µM) | 0.02 (≈ 0.0501 µM) | – | 4.3 | ED50 (Mus musculus [21]): > 32 mg/kg |
| Cc1c(N2C[C@@H]3CCN[C@@H]3C2)c(F)cn2c(=O)c(C(=O)O)cc(C3CC3)c12 (stereo in doubt; 3gg) | – | 7.6 | 6.4 | 0.02 (≈ 0.0538 µM) | 0.4 | 5 | 1.56 (≈ 4.2 µM) | – | 0.05 (≈ 0.135 µM) | 0.2 (≈ 0.538 µM) | – | – | – | – | – | ED50 (Pseudomonas aeruginosa [1]): 39.1 mg/kg; ED50 (Mus musculus [22]): 2.5 mg/kg; ED50 (Mus musculus [23]): 0.7 mg/kg; MIC (Staphylococcus aureus [10]): 0.39 µg/mL (≈ 1.05 µM) |
| Cc1c(N2CC[C@H](C)[C@H](N)C2)c(F)cn2c(=O)c(C(=O)O)cc(C3CC3)c12 (stereo in doubt; 3ss) | – | – | – | 0.05 (≈ 0.134 µM) | – | 3.3 | 1.56 (≈ 4.18 µM) | 1.56 (≈ 4.18 µM) | 0.2 (≈ 0.536 µM) | 0.39 (≈ 1.04 µM) | 0.78 (≈ 2.09 µM) | 12.5 (≈ 33.5 µM) | 0.1 (≈ 0.268 µM) | – | – | ED50 (Streptococcus pneumoniae): 1 mg/kg; ED50 (Escherichia coli [5]): 0.6 mg/kg; ED50 (Mus musculus [24]): 2 mg/kg; ED50 (Staphylococcus aureus [18]): 0.8 mg/kg; ED50 (Escherichia coli [9]): 1.4 mg/kg |
| CCN[C@H]1CCN(c2c(F)cn3c(=O)c(C(=O)O)cc(C4CC4)c3c2C)C1 | – | – | > 8 | 0.05 (≈ 0.134 µM) | 0.6 | 1 | 3.1 (≈ 8.3 µM) | 1.56 (≈ 4.18 µM) | 0.1 (≈ 0.268 µM) | 0.2 (≈ 0.536 µM) | 0.39 (≈ 1.04 µM) | 6.2 (≈ 16.6 µM) | 0.1 (≈ 0.268 µM) | 7.7 | 2.9 | ED50 (Mus musculus [25]): > 50 mg/kg; ED50 (Mus musculus [26]): 7.9 mg/kg; ED50 (Mus musculus [20]): 3 mg/kg |
| Cc1c(N2CC[C@H](NCCF)C2)c(F)cn2c(=O)c(C(=O)O)cc(C3CC3)c12 | > 50 | – | > 32 | 0.01 (≈ 0.0255 µM) | 4.9 | 1.1 | 3.1 (≈ 7.92 µM) | 0.39 (≈ 0.996 µM) | 0.1 (≈ 0.255 µM) | 0.2 (≈ 0.511 µM) | 0.78 (≈ 1.99 µM) | 12.5 (≈ 31.9 µM) | 0.1 (≈ 0.255 µM) | 7.5 | – | ED50 (Mus musculus [27]): 9.9 mg/kg; ED50 (Escherichia coli [9]; [30]): 17.2 mg/kg |
